According to ChEMBL document CHEMBL1152638, “Natural product leads for drug discovery: isolation, synthesis and biological evaluation of 6-cyano-5-methoxyindolo[2,3-a]carbazole based ligands as antibacterial agents” (Bioorg Med Chem, 2009):
In brackets after ≈: the same amount, converted by molar mass. Structures can show the parent of a compound that is named as a salt.

Experiments:
[1] = test system: Mycobacterium tuberculosis; experiment: Antitubercular activity against Mycobacterium tuberculosis H37Rv after 16 to 24 hrs by microplate alamar blue assay; type: functional
Outline: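 H37Rv (ATCC 27294) in Middlebrook 7H12; twofold dilutions from 12.8 mM DMSO stocks, final 128 to 0.5 μM; 1 × 10^5 cfu/mL inoculum, aerobic 37 °C. Day 7: Tween 80 plus Alamar Blue added, then 16–24 h more. Fluorescence ex 530/em 590 nm; MIC is lowest concentration giving ≥90% reduction versus bacteria-only controls; rifampin, isoniazid positive controls.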

Bacillus anthracis = experiment: Antibacterial activity against Bacillus anthracis deltaANR after 14 hrs by microplate alamar blue assay; type: functional
Human alphaherpesvirus 2 = experiment: Antiviral activity against HSV2 infected in mink lung cells assessed as reduction in viral titer at 1 ug/ml; type: functional; design: scale not given: the % may be the effect or the level left
[2] = Cytotoxicity against human LoVo cells; type: cell-based; conditions: read-out: MIC
[3] = Cytotoxicity against human KB cells; type: cell-based; conditions: read-out: MIC

SMILES	MIC [1]	MIC (Bacillus anthracis)	Activity (Human alphaherpesvirus 2)	MCC [2]	MCC [3]
COc1c(C(N)=O)c2c3ccccc3[nH]c2c2c1c1ccccc1n2C	> 128 µM				
CO[C@H]1/C=C/O[C@@]2(C)Oc3c(C)c(O)c4c(O)c(c(/C=N/N5CCN(C)CC5)c(O)c4c3C2=O)NC(=O)/C(C)=C\C=C\[C@H](C)[C@H](O)[C@@H](C)[C@@H](O)[C@@H](C)[C@H](OC(C)=O)[C@@H]1C [RIFAMPIN]	0.1 µM (≈ 0.0823 µg/mL)				
N#Cc1c(O)c2c3ccccc3n(Cc3ccccc3)c2c2[nH]c3ccccc3c12	60.6 µM (≈ 23.5 µg/mL)	1.6 µM (≈ 0.62 µg/mL)			
COc1c(C#N)c2c3ccccc3[nH]c2c2[nH]c3ccccc3c12	> 128 µM	6.3 µM (≈ 1.96 µg/mL)			
COc1c(C#N)c2c3ccccc3[nH]c2c2c1c1ccccc1n2C	> 128 µM	> 200 µM	95%	5 µg/mL	5 µg/mL
NNC(=O)c1ccncc1 [ISONIAZID]	0.6 µM (≈ 0.0823 µg/mL)				
COc1c(C#N)c2c3ccccc3n(C)c2c2c1c1ccccc1n2C	> 128 µM	> 200 µM			
Cn1c2ccccc2c2c(O)c(C#N)c3c4ccccc4[nH]c3c21	56.6 µM (≈ 17.6 µg/mL)	6.3 µM (≈ 1.96 µg/mL)			
COc1c(C#N)c2c3ccccc3[nH]c2c2c1c1ccccc1n2Cc1ccccc1	44.1 µM (≈ 17.7 µg/mL)	> 200 µM			
N#Cc1c(O)c2c3ccccc3[nH]c2c2[nH]c3ccccc3c12	15 µM (≈ 4.46 µg/mL)	1.6 µM (≈ 0.476 µg/mL)			
COc1c(C#N)c2c3ccccc3n(C)c2c2[nH]c3ccccc3c12	> 128 µM	> 200 µM			
O=C(O)c1cn(C2CC2)c2cc(N3CCNCC3)c(F)cc2c1=O [CIPROFLOXACIN HYDROCHLORIDE]		0.1 µM			
CN[C@@H]1C[C@H]2O[C@@](C)([C@@H]1OC)n1c3ccccc3c3c4c(c5c6ccccc6n2c5c31)C(=O)NC4 [STAUROSPORINE]	14.7 µM (≈ 6.86 µg/mL)	128 µM (≈ 59.7 µg/mL)			
